Measurements collected from several papers.
Lines come from different studies, so protocols differ.
EGFR: Epidermal growth factor receptor (EGFR, Homo sapiens, UniProt P00533)
EGFR L858R/T790M: Epidermal growth factor receptor (EGFR, Homo sapiens, UniProt P00533, L858R/T790M)

Structure (SMILES) | target | read-out | action | method | endpoint | result
O=C(O)Cc1csc(NC(=O)c2cc3ccccc3[nH]2)n1 | EGFR | enzyme activity | inhibitor | ELISA | IC50 | 618 nM
Cc1ncc(CN2CCN(Cc3ccccn3)CC2)c2cc(C(=O)c3ccc4c(c3)OCCO4)oc12 | EGFR L858R/T790M | enzyme activity | inhibitor | ADP detection | IC50 | 3.23 nM
COc1ccc2[nH]c(C(=O)Nc3nc(CC(=O)O)cs3)cc2c1 | EGFR | enzyme activity | inhibitor | ELISA | IC50 | 1740 nM
C=CC(=O)N1CC[C@@H](Oc2nc(Nc3ccc(N4CCC(N5CCN(C)CC5)CC4)cc3)c(C(N)=O)nc2CC)C1 | EGFR L858R/T790M | enzyme activity | inhibitor | – | IC50 | 1.2 nM
Cc1ccc2c(-c3cc4c(CN5CCN(Cc6ccccn6)CC5)cnc(C)c4o3)cc(=O)oc2c1 | EGFR L858R/T790M | enzyme activity | inhibitor | ADP detection | IC50 | 12.4 nM
CC(C)=CCc1c(O)c(O)c2oc3c(O)ccc(O)c3c(=O)c2c1CC=C(C)C | EGFR | binding | – | SPR | Kd | 19000 nM
Cc1ncc(CN2CCc3ccccc3C2)c2cc(C(=O)c3ccc4c(c3)OCCO4)oc12 | EGFR L858R/T790M | enzyme activity | inhibitor | ADP detection | IC50 | 10.8 nM
C=CC(=O)Nc1cc(Nc2ncc(C(=O)OC(C)C)c(-c3cn(C)c4ccccc34)n2)c(OC)cc1N(C)CCN(C)C | EGFR L858R/T790M | enzyme activity | inhibitor | – | IC50 | 0.6 nM
Cc1c(Cc2ccccc2)c(=O)oc2c(C)c(OCC(=O)NN=Cc3ccc([N+](=O)[O-])cc3)ccc12 | EGFR | enzyme activity | inhibitor | ATP luminescence | IC50 | 313 nM
COC(=O)[C@]12CCC(C)(C)C[C@H]1[C@H]1C(=O)C=C3[C@@]4(C)C=C(C#N)C(=O)C(C)(C)[C@@H]4CC[C@@]3(C)[C@]1(C)CC2 | EGFR L858R/T790M | binding | – | MST | Kd | 1100 nM
O=C(CCn1c(=O)ccc2ccccc21)N1CCOCC1 | EGFR | enzyme activity | inhibitor | – | IC50 | 52.7 nM
CCc1c(C)c2ccc(OCC(=O)NN=Cc3ccc([N+](=O)[O-])cc3)cc2oc1=O | EGFR | enzyme activity | inhibitor | ATP luminescence | IC50 | 414 nM
